Data: paper PMC9096626 (RSC Advances, 2022)

Experiments:
[1] = iEDDA cycloaddition kinetics with TCO-OH; conditions: water : DMSO (4 : 1), 37 °C
In short: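 Pseudo-first-order runs at 37 °C used varied TCO-OH concentrations at 10- to 50-fold excess over the tetrazine amino acid. Full spectra (700–200 nm) were followed by time-resolved UV-Vis and fitted as single-step kinetics to give kobs. Second-order rate constants came from the slope of kobs against [TCO-OH].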

[2] = tested on: Somatostatin receptor type 2 (SSTR2); conditions: statement in words; cited from earlier work

Row | Compound | iEDDA cycloaddition rate relative to methyl analogue 4b [1] | affinity for Somatostatin receptor type 2 (SSTR2) [2]
1 | Cl.N[C@@H](CC1=CCC(O)(c2nncnn2)C=C1)C(=O)O (stereo partly drawn) [4a] | 14 times | –
2 | Cl.N[C@@H](Cc1ccc(Oc2nnc(-c3ccccc3)nn2)cc1)C(=O)O [4c] | three times faster than 4b | –
3 | octreotide | – | high affinity
